Results reported in ChEMBL document CHEMBL1147366, “Cytotoxic and antimalarial alkaloids from the tubers of Stephania pierrei” (J Nat Prod, 1993).
Values after ≈ are worked out from the molar mass of the structure shown.

Tests used:
LNCaP = experiment: Cytotoxicity against human LNCAP cells after 3 days by SRB assay; assay type: functional; conditions: 72 h, read-out: ED50 (the source's name)
[1] = Cytotoxicity against human U373 cells after 3 days by SRB assay; assay type: functional, U-373MG ATCC; conditions: U373 MG, 72 h, read-out: ED50 (the source's name)
[2] = Cytotoxicity against human BCA1 cells after 3 days by SRB assay; assay type: functional; conditions: BCA1, 72 h, read-out: ED50 (the source's name)
A-431 = experiment: Cytotoxicity against human A431 cells after 3 days by SRB assay; assay type: functional; conditions: A-431, 72 h, read-out: ED50 (the source's name)
SK-MEL-2 = experiment: Cytotoxicity against human SK-MEL-2 cells after 3 days by SRB assay; assay type: functional; conditions: SK-MEL-2, 72 h, read-out: ED50 (the source's name)
Plasmodium falciparum [3] = experiment: Antimalarial activity after 24 hrs against chloroquine-sensitive Plasmodium falciparum D6 infected type A+ human erythrocytes by [3H]hypoxanthine uptake; assay type: functional; conditions: read-out: ED50 (the source's name)
[4] = Cytotoxicity against human Col1 cells after 3 days by SRB assay; assay type: functional; conditions: Col1, 72 h, read-out: ED50 (the source's name)
Plasmodium falciparum [5] = experiment: Antimalarial activity after 24 hrs against chloroquine-resistant Plasmodium falciparum W2 infected type A+ human erythrocytes by [3H]hypoxanthine uptake; assay type: functional; conditions: read-out: ED50 (the source's name)
[6] = Cytotoxicity against human LUC1 cells after 3 days by SRB assay; assay type: functional; conditions: LUC1, 72 h, read-out: ED50 (the source's name)
P388 = experiment: Cytotoxicity against mouse P388 cells after 3 days by SRB assay; assay type: functional; conditions: P388, 72 h, read-out: ED50 (the source's name)
HT-1080 = experiment: Cytotoxicity against human HT1080 cells after 3 days by SRB assay; assay type: functional; conditions: HT-1080, 72 h, read-out: ED50 (the source's name)
ZR-75-1 = experiment: Cytotoxicity against human ZR-75-1 cells after 3 days by SRB assay; assay type: functional; conditions: ZR-75-1, 72 h, read-out: ED50 (the source's name)
[7] = Selectivity index, ED50 for human KB cells to ED50 for chloroquine-resistant Plasmodium falciparum W2; assay type: toxicity, cell-based; conditions: read-out: Ratio ED50
Summary of the method: (§1)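 Selectivity index is the ED50 in KB cells divided by the ED50 against the P. falciparum strain (D-6, chloroquine-sensitive; W-2, chloroquine-resistant). Parasite ED50s are expressed in ng/ml and KB ED50s in µg/ml.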

[8] = Cytotoxicity against human KB cells after 3 days by SRB assay; assay type: cell-based; conditions: read-out: ED50
[9] = Selectivity index, ED50 for human KB cells to ED50 for chloroquine-sensitive Plasmodium falciparum D6; assay type: toxicity, cell-based; conditions: read-out: Ratio ED50; summary of the method: as §1
[10] = Cytotoxicity against vinblastine-resistant human KBV1 cells after 3 days by SRB assay; assay type: functional; conditions: KB-V1, 72 h, read-out: ED50 (the source's name)

SMILES | EC50 (LNCaP) [µg/mL] | EC50 [1] [µg/mL] | EC50 [2] [µg/mL] | EC50 (A-431) [µg/mL] | EC50 (SK-MEL-2) [µg/mL] | EC50 (Plasmodium falciparum [3]) [µg/mL] | EC50 [4] [µg/mL] | EC50 (Plasmodium falciparum [5]) [µg/mL] | EC50 [6] [µg/mL] | EC50 (P388) [µg/mL] | EC50 (HT-1080) [µg/mL] | EC50 (ZR-75-1) [µg/mL] | selectivity ratio [7] | CC50 at 72 h [8] [µg/mL] | selectivity ratio [9] | EC50 [10] [µg/mL]
COc1cc2c(cc1O)-c1c3c(cc4c1[C@@H](C2)N(C)CC4)OCO3 | 1.9 (≈ 5.84 µM) | 1.7 (≈ 5.22 µM) | 2.5 (≈ 7.68 µM) | 12.6 (≈ 38.7 µM) | 18.8 (≈ 57.8 µM) | 2.01 (≈ 6.18 µM) | 4.1 (≈ 12.6 µM) | 2.88 (≈ 8.85 µM) | 3.1 (≈ 9.53 µM) | 0.4 (≈ 1.23 µM) | 2.9 (≈ 8.91 µM) | 2.1 (≈ 6.45 µM) | 1 | 1.8 (≈ 5.53 µM) | 1 | 1.2 (≈ 3.69 µM)
CCN(CC)CCCC(C)Nc1ccnc2cc(Cl)ccc12 (stereo unspecified) [CHLOROQUINE] |  |  |  |  |  | 0.0013 (≈ 0.00406 µM) |  | 0.0112 (≈ 0.035 µM) |  |  |  |  |  |  |  | 
COc1cc2c(c(O)c1OC)CCN1Cc3c(ccc(OC)c3OC)C[C@@H]21 |  |  |  |  |  | 1.61 (≈ 4.33 µM) |  | 0.55 (≈ 1.48 µM) |  |  |  |  | > 36 |  | > 12 | 
COc1c(O[C@@H]2O[C@H](CO)[C@@H](O)[C@H](O)[C@H]2O)cc2c3c1-c1ccccc1C[C@H]3NCC2 | > 20 | > 20 | > 20 | > 20 | > 20 | > 10 | > 20 | > 10 | > 20 | > 20 | > 20 | > 20 |  | > 20 |  | > 20
COc1ccc2c(c1O)-c1c(O)c(OC)cc3c1[C@H](C2)[N+](C)(C)CC3 [MAGNOFLORINE] |  |  |  |  |  | > 10 |  | > 10 |  |  |  |  |  |  |  | 
COc1cc2c(cc1O)C[C@H]1c3c(cc4c(c3-2)OCO4)CCN1C [CASSYTHICINE] | 6.1 (≈ 18.7 µM) | 4.8 (≈ 14.8 µM) | 6.8 (≈ 20.9 µM) | 10.5 (≈ 32.3 µM) | 8.9 (≈ 27.4 µM) | 2.29 (≈ 7.04 µM) | 7.3 (≈ 22.4 µM) | 2.26 (≈ 6.95 µM) | 6.6 (≈ 20.3 µM) | > 5 | 7.6 (≈ 23.4 µM) | 9.8 (≈ 30.1 µM) | 3 | 3 (≈ 9.22 µM) | 2 | 1.2 (≈ 3.69 µM)
OC(c1cc(C(F)(F)F)nc2c(C(F)(F)F)cccc12)C1CCCCN1 (stereo unspecified) [MEFLOQUINE] |  |  |  |  |  | 0.0073 (≈ 0.0193 µM) |  | 0.0016 (≈ 0.00423 µM) |  |  |  |  |  |  |  | 
COc1cc2c(cc1OC)-c1c3c(cc4c1[C@@H](C2)NCC4)OCO3 | 1.5 (≈ 4.61 µM) | 0.6 (≈ 1.84 µM) | 2 (≈ 6.15 µM) | 0.8 (≈ 2.46 µM) | 3.3 (≈ 10.1 µM) | 0.47 (≈ 1.44 µM) | 1.7 (≈ 5.22 µM) | 1.03 (≈ 3.17 µM) | 13.2 (≈ 40.6 µM) | 0.6 (≈ 1.84 µM) | 1.7 (≈ 5.22 µM) | 1.7 (≈ 5.22 µM) |  | 0.8 (≈ 2.46 µM) | 2 | 0.7 (≈ 2.15 µM)
CN1CCc2cc3c(c4c2[C@H]1Cc1cc(O)ccc1-4)OCO3 | 7.3 (≈ 24.7 µM) | 4.9 (≈ 16.6 µM) | 8.9 (≈ 30.1 µM) | 6.7 (≈ 22.7 µM) | > 20 | 3.15 (≈ 10.7 µM) | 11.9 (≈ 40.3 µM) | 1.78 (≈ 6.03 µM) | 6.9 (≈ 23.4 µM) | > 5 | 7.6 (≈ 25.7 µM) | 13.6 (≈ 46 µM) | 4 | 4.1 (≈ 13.9 µM) | 2 | 1.2 (≈ 4.06 µM)
COc1cc2c(cc1OC)[C@@H]1Cc3ccc(OC)c(OC)c3C[N+]1(C)CC2.[Cl-] (stereo partly specified) |  |  |  |  |  | > 10 |  | > 10 |  |  |  |  |  |  |  | 
COc1cc2c(cc1OC)-c1c3c(cc4c1[C@@H](C2)N(C)CC4)OCO3 | 1.9 (≈ 5.6 µM) | 1.5 (≈ 4.42 µM) | 2.2 (≈ 6.48 µM) | 1.7 (≈ 5.01 µM) | 3.8 (≈ 11.2 µM) | 1.26 (≈ 3.71 µM) | 2.1 (≈ 6.19 µM) | 2.55 (≈ 7.51 µM) | 6.1 (≈ 18 µM) | 0.6 (≈ 1.77 µM) | 1.7 (≈ 5.01 µM) | 2.8 (≈ 8.25 µM) | 2 | 1.6 (≈ 4.71 µM) | 4 | 0.9 (≈ 2.65 µM)
COc1cc2c(cc1OC)[C@@H]1Cc3ccc(O)c(OC)c3CN1CC2 |  |  |  |  |  | 2.84 (≈ 8.32 µM) |  | 0.84 (≈ 2.46 µM) |  |  |  |  | > 24 |  | > 7 | 
COc1cc2c(c(O)c1OC)[C@@H]1Cc3ccc(OC)c(OC)c3CN1CC2 |  |  |  |  |  | 4.34 (≈ 11.7 µM) |  | 1.91 (≈ 5.14 µM) |  |  |  |  | > 10 |  | > 5 | 
COc1ccc2c(c1O)C(Cc1ccc(O)cc1)[N+](C)(C)CC2.[Cl-] (racemic) |  |  |  |  |  | > 10 |  | > 10 |  |  |  |  |  |  |  | 
COc1ccc2c(c1)C[C@@H]1c3c(cc4c(c3-2)OCO4)CCN1C | 2.9 (≈ 9.37 µM) | 1.3 (≈ 4.2 µM) | 2.9 (≈ 9.37 µM) | 1.3 (≈ 4.2 µM) | > 20 | 2.56 (≈ 8.28 µM) | 3.2 (≈ 10.3 µM) | 1.61 (≈ 5.2 µM) | 12.2 (≈ 39.4 µM) | > 5 | 1.8 (≈ 5.82 µM) | 2.6 (≈ 8.4 µM) | 1 | 2.5 (≈ 8.08 µM) | > 1 | 1.2 (≈ 3.88 µM)
c1ccc2c(c1)C[C@H]1NCCc3cc4c(c-2c31)OCO4 [ANONAINE] | 2.9 (≈ 10.9 µM) | 1.5 (≈ 5.65 µM) | 3.3 (≈ 12.4 µM) | 4.2 (≈ 15.8 µM) | 15.8 (≈ 59.6 µM) | 1.29 (≈ 4.86 µM) | 4 (≈ 15.1 µM) | 1.9 (≈ 7.16 µM) | 1.8 (≈ 6.78 µM) | > 5 | 2.4 (≈ 9.05 µM) | 2.7 (≈ 10.2 µM) | 3 | 2.6 (≈ 9.8 µM) | 5 | 1.8 (≈ 6.78 µM)
COc1c(O)cc2c3c1-c1ccccc1C[C@H]3NCC2 [(-)-ASIMILOBINE] | > 20 | > 20 | > 20 | > 20 | > 20 | 0.95 (≈ 3.55 µM) | > 20 | 0.47 (≈ 1.76 µM) | > 20 | > 20 | > 20 | > 20 | > 42 | > 20 | > 21 | > 20
C[C@@H]1CC[C@H]2[C@@H](C)C(=O)O[C@@H]3O[C@@]4(C)CC[C@@H]1[C@]32OO4 [ARTEMISININ] |  |  |  |  |  | 0.0006 (≈ 0.00213 µM) |  | 0.0005 (≈ 0.00177 µM) |  |  |  |  | 40000 |  | > 33300 | 
C=C[C@H]1CN2CC[C@H]1C[C@H]2[C@H](O)c1ccnc2ccc(OC)cc12 [QUININE] |  |  |  |  |  | 0.0094 (≈ 0.029 µM) |  | 0.0245 (≈ 0.0755 µM) |  |  |  |  | > 820 |  | > 2130 | 
COC1=C[C@@]23CCN(C)[C@@H](Cc4ccc(OC)c(O)c42)C3=CC1=O |  |  |  |  |  | > 10 |  | > 10 |  |  |  |  |  |  |  | 
COc1ccc2c(c1)C[C@H]1NCCc3cc4c(c-2c31)OCO4 | 2.4 (≈ 8.13 µM) | 1.9 (≈ 6.43 µM) | 3.4 (≈ 11.5 µM) | 4.6 (≈ 15.6 µM) | 12.6 (≈ 42.7 µM) | 0.44 (≈ 1.49 µM) | 4.1 (≈ 13.9 µM) | 2.27 (≈ 7.69 µM) | 2.3 (≈ 7.79 µM) | 2.2 (≈ 7.45 µM) | 2.2 (≈ 7.45 µM) | 2.4 (≈ 8.13 µM) | > 9 | 2 (≈ 6.77 µM) | 45 | 0.9 (≈ 3.05 µM)
COc1cc2c(cc1OC)[C@@H]1Cc3ccc(OC)c(OC)c3CN1CC2 [TETRAHYDROPALMATINE] |  |  |  |  |  | > 10 |  | 5.02 (≈ 14.1 µM) |  |  |  |  |  |  |  | 
COC1=C(OC)[C@]23CCc4cc5c(cc4[C@]2(CCN3C)CC1=O)OCO5 |  |  |  |  |  | > 10 |  | > 10 |  |  |  |  |  |  |  | 
COc1ccc(C[C@H]2c3cc(O)c(OC)cc3CCN2C)cc1O [(S)-RETICULINE] |  |  |  |  |  | 4.05 (≈ 12.3 µM) |  | 4.47 (≈ 13.6 µM) |  |  |  |  |  |  |  | 
COc1cc2c(cc1OC)CN1CCc3cc(OC)c(OC)cc3[C@@H]1C2 [XYLOPININE] |  |  |  |  |  | > 10 |  | > 10 |  |  |  |  |  |  |  | 
COc1cc2c(cc1OC)CN1CCc3cc(OC)c(OC)c(O)c3[C@@H]1C2 |  |  |  |  |  | 2.23 (≈ 6 µM) |  | 1.94 (≈ 5.22 µM) |  |  |  |  | > 10 |  | > 9 | 
